Assay results: ChEMBL document CHEMBL1139238, “Preparation of two sets of 5,6,7-trioxygenated dihydroflavonol derivatives as free radical scavengers and neuronal cell protectors to oxidative damage” (Bioorg Med Chem, 2009)
pEC50, pIC50: −log10 of the molar value. Activity calls are given as the source filed them. The calls are words filed in the database; no cut-off is given here.

Key:
[1] = target: Xanthine dehydrogenase/oxidase (Rattus norvegicus) (UniProt P22985); experiment: Inhibition of xanthine oxidase assessed as formation of formazan after 2 hrs by spectrophotometry; design: concentration or dose not given beside the values
PC-12 [2] = experiment: Cytoprotective activity against H2O2-induced cell death in rat PC12 cells assessed as increase in cell viability at 16 ug/ml preincubated 2 hrs before H2O2 challenge measured after 4 hrs by MTT assay relative to control; type: functional
Method in brief: (§1)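 PC12 cells from Shanghai Institute of Cell Biology, grown at 37 °C in 5% CO2 in high-glucose DMEM with 10% heat-inactivated calf serum and penicillin/streptomycin. Cells seeded at 6×10^3/well and used 36 h later. Compound in DMSO diluted in medium, 2 h pretreatment, then 500 µM H2O2 (final) for 4 h. MTT (5 mg/mL) for 3 h, formazan dissolved in DMSO, read at 570 nm. Gain is %OD(drug)/OD(normal) minus %OD(DMSO)/OD(normal).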

PC-12 [3] = experiment: Cytoprotective activity against H2O2-induced cell death in rat PC12 cells assessed as increase in cell viability at 32 ug/ml preincubated 2 hrs before H2O2 challenge measured after 4 hrs by MTT assay relative to control; type: functional
Method in brief: as §1

PC-12 [4] = experiment: Cytoprotective activity against H2O2-induced cell death in rat PC12 cells assessed as increase in cell viability at 8 ug/ml preincubated 2 hrs before H2O2 challenge measured after 4 hrs by MTT assay relative to control; type: functional
Method in brief: as §1

[5] = tested on: Radical scavenging activity; experiment: Antioxidant activity assessed as DPPH free radical scavenging activity by spectrophotometry; type: functional
Method in brief: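 DPPH (0.4 mg/mL) in methanol mixed with compounds (DMSO solutions) at various concentrations. Incubated 30 min at 37 °C, absorbance read at 517 nm. Methanolic DPPH alone serves as control; quercetin and vitamin C are the reference scavengers.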

Liver [6] = experiment: tissue or blood; details: Rattus norvegicus, 1 h
[7] = Antioxidant activity assessed as superoxide radical scavenging activity by spectrophotometry; type: functional
Method in brief: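 Superoxide generated by NADH (78 μM), nitroblue tetrazolium (50 μM) and phenazine methosulfate (5 μM) in 16 mM Tris–HCl, pH 8.0, with compounds at various concentrations. Read at 560 nm after 5 min at room temperature. Blanks lack phenazine methosulfate; quercetin and vitamin C are references.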

[8] = target: Xanthine dehydrogenase/oxidase (Rattus norvegicus) (UniProt P22985); experiment: Inhibition of xanthine oxidase assessed as formation of formazan at 16 ug/ml after 2 hrs by spectrophotometry
PC-12 [9] = experiment: Cytoprotective activity against H2O2-induced cell death in rat PC12 cells assessed as increase in cell viability preincubated 2 hrs before H2O2 challenge measured after 4 hrs by MTT assay; type: functional, cell-based
Liver [10] = experiment: Antioxidant activity against FeSO4-induced lipid peroxidation in rat liver homogenate assessed as inhibition of malondialdehyde release at 6 to 100 uM after 1 hr by thiobarbituric acid assay relative quercetin; type: functional, tissue-based
Method in brief: (§2)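 Rat (Sprague-Dawley) liver homogenate in ice-cold PBS; peroxidation driven by FeSO4 (4 μM) plus vitamin C (50 μM). Compounds at 0.1–100 μM, 37 °C for 1 h in capped tubes. Then 20% TCA for 30 min at room temperature, followed by 0.1 M HCl and 1% TBA at 99 °C for 1 h. After centrifugation, MDA read at 532 nm. Quercetin is the standard; n = 3, means ± SD.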

Liver [11] = experiment: Antioxidant activity against FeSO4-induced lipid peroxidation in rat liver homogenate assessed as inhibition of malondialdehyde release at < 5 uM after 1 hr by thiobarbituric acid assay relative quercetin; type: functional, tissue-based
Method in brief: as §2

Chain of Xanthine dehydrogenase/oxidase (Rattus norvegicus) (P22985 whole entry, looked up): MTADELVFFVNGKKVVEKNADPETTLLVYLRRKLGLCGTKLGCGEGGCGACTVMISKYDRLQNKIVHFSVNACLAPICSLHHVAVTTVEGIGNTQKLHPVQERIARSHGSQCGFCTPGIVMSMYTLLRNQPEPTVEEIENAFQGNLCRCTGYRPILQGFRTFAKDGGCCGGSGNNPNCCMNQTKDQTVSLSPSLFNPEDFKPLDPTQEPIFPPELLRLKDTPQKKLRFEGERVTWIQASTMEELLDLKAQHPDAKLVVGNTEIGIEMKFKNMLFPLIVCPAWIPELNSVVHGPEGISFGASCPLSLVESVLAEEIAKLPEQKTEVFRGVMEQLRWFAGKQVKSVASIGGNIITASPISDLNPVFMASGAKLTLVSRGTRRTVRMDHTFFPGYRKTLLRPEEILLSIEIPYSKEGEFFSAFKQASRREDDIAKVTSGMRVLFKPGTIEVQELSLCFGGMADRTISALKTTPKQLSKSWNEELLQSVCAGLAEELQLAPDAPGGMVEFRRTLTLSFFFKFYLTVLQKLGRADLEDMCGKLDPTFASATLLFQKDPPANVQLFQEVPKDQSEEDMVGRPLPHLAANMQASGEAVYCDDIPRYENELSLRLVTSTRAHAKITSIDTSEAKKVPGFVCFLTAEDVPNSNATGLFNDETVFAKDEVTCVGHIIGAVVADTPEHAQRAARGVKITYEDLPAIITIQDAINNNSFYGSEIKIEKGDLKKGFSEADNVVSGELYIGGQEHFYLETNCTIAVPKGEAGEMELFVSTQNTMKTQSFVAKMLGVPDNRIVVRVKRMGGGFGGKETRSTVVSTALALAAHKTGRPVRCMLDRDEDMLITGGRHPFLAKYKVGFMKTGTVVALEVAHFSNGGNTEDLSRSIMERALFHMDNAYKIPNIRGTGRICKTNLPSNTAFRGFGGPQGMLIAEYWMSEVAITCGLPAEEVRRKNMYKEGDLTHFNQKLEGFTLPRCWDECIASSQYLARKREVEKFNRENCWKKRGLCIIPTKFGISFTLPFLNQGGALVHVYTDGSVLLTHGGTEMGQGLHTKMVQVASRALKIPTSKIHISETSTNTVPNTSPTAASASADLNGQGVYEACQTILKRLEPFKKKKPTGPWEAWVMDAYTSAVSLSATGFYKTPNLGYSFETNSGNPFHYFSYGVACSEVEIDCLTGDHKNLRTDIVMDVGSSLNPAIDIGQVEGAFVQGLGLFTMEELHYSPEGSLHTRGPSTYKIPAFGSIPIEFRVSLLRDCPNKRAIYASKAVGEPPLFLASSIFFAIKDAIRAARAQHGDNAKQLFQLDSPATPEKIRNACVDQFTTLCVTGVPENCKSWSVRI

SMILES | Activity [1] [%] | Activity (PC-12 [2]) [%] | Activity (PC-12 [3]) [%] | Activity (PC-12 [4]) [%] | pEC50 [5] | pIC50 (Liver [6]) | pEC50 [7] | pIC50 [8] | pEC50 (PC-12 [9]) | Activity (Liver [10]) | Activity (Liver [11])
COc1ccc([C@@H]2Oc3cc(OC)c(OC)c(OC)c3C(=O)[C@@H]2O)cc1 (racemic) | 24.9 | 3.4 | 2.1 | 0.6 |  |  |  |  |  |  | 
COc1cc2c(c(OC)c1OC)C(=O)[C@H](O)[C@H](c1ccccc1O)O2 (racemic) |  |  |  |  | 4.08 | 4.57 | 3.78 |  |  |  | 
COc1cc([C@@H]2Oc3cc(OC)c(OC)c(OC)c3C(=O)[C@@H]2O)cc(OC)c1O (racemic) |  |  |  |  | 4.27 | 4.98 | 4.26 |  |  |  | 
COc1cc2c(c(OC)c1OC)C(=O)[C@H](O)[C@@H](c1ccc(O)c(O)c1)O2 (racemic) | 58.9 | 56.1 | 74.5 | 40.5 | 5.14 | 4.98 | 4.00 | 4.01 | 4.48 |  | 
COc1cc([C@@H]2Oc3cc(OC)c(OC)c(OC)c3C(=O)[C@@H]2O)cc(OC)c1OC (racemic) | 28.9 | 9.2 | 15.1 | 2.1 |  | 4.71 |  |  |  |  | 
COc1ccc([C@H]2Oc3cc(OC)c(O)c(OC)c3C(=O)[C@@H]2O)cc1 (racemic) | 21.1 | 37.2 | 53.6 | 19.5 | 4.02 | 4.92 |  |  | 4.08 |  | 
COc1cc2c(c(OC)c1O)C(=O)[C@H](O)[C@H](c1ccc3c(c1)OCO3)O2 (racemic) | 12.5 | 0.3 | 0.5 | 0.1 | 4.74 | 5.19 | 4.03 |  |  |  | 
COc1ccc([C@@H]2Oc3cc(OC)c(O)c(OC)c3C(=O)[C@@H]2O)cc1OC (racemic) | 74.3 | 19.8 | 22 | 2.9 | 4.44 |  | 4.30 | 4.80 |  |  | 
COc1cc2c(c(OC)c1OC)C(=O)[C@H](O)[C@@H](c1ccc(O)cc1)O2 (racemic) | 0.2 | 5.1 | 17.1 | -1.4 |  |  |  |  |  |  | 
COc1cc2c(c(OC)c1OC)C(=O)[C@H](O)[C@H](c1ccc3c(c1)OCO3)O2 (racemic) | 0.8 | 5.4 | 4.5 | 1.4 |  |  | 4.10 |  |  |  | 
COc1ccc([C@@H]2Oc3cc(OC)c(OC)c(OC)c3C(=O)[C@@H]2O)cc1OC (racemic) | 46.6 | 1.9 | 2.4 | -2.5 |  | 4.54 |  |  |  |  | 
COc1ccc([C@H]2Oc3cc(OC)c(OC)c(OC)c3C(=O)[C@@H]2O)cc1O (racemic) |  |  |  |  | 3.91 |  | 3.95 |  |  |  | 
COc1cc2c(c(OC)c1O)C(=O)[C@H](O)[C@@H](c1ccc(O)cc1)O2 (racemic) | 19.8 | 13.4 | 19.1 | -3.8 | 4.45 |  |  |  |  |  | 
COc1cc([C@@H]2Oc3cc(OC)c(O)c(OC)c3C(=O)[C@@H]2O)ccc1O (racemic) | 15.4 | 0.5 | 1.6 | -0.2 | 4.37 | 5.72 | 4.01 |  |  |  | 
COc1cc([C@H]2Oc3cc(OC)c(OC)c(OC)c3C(=O)[C@@H]2O)ccc1O (racemic) |  |  |  |  | 4.56 | 5.26 | 4.01 |  |  | Active | inactive
O=C1O[C@H]([C@@H](O)CO)C(O)=C1O [ASCORBIC ACID] |  |  |  |  | 3.81 |  | 3.59 |  |  |  | 
O=c1c(O)c(-c2ccc(O)c(O)c2)oc2cc(O)cc(O)c12 [QUERCETIN] |  | 42.6 | 61.7 | 28.9 | 5.26 | 5.22 | 4.39 |  | 4.17 |  | 
